Laboratory results taken from PubChem BioAssay AID588752 (Vanderbilt Specialized Chemistry Center, 2011).
Active and inactive are the calls of the source. The rule behind the calls is not given here.

Molecular target: Muscarinic acetylcholine receptor M5 (Rattus norvegicus) (UniProt P08911)
Assay: rat M5 receptor positive allosteric modulation, dose response, selectivity assay, CHO cells, Fluo-4 calcium mobilization (AID 588752)
Settings: Fluo-4, ACh EC20, at 30 µM (top of the series)
Procedure, shortened: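 System – CHO cells stably expressing rat muscarinic M5 receptor · Timing – 144 s compound pre-incubation, 86 s to EC80, 37 °C · Signal – kinetic Fluo-4 AM fluorescence of intracellular calcium mobilization · Also added – acetylcholine at EC20, then acetylcholine at EC80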

Muscarinic acetylcholine receptor M5 (Rattus norvegicus), sequence (P08911 whole entry, looked up): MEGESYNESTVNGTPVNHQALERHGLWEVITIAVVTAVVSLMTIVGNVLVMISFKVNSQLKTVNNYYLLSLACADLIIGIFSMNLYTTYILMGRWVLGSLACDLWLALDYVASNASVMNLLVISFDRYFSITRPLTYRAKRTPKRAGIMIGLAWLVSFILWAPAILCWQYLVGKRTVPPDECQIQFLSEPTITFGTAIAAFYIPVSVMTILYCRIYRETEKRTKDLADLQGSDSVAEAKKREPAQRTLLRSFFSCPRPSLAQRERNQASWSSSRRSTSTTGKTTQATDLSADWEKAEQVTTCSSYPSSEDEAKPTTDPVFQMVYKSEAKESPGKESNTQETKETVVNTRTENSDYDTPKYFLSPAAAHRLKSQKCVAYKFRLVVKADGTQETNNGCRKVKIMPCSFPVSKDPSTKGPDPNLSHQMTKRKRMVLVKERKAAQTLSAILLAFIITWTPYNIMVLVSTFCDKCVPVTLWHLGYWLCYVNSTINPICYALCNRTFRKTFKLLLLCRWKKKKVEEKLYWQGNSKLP

outcome, inactive:
Cc1nc2sc(C(=O)NCc3ccncn3)c(N)c2c(C)c1Cl
Cc1nc2sc(C(=O)NCc3ccc4c(c3)OCO4)c(N)c2c(C)c1Cl
Cc1nc2sc(C(=O)NCc3nccs3)c(N)c2c(C)c1Cl
Cc1nc2sc(C(=O)NCCc3ccncc3)c(N)c2c(C)c1Cl
Cc1nc2sc(C(=O)NC3CC3)c(N)c2c(C)c1Cl
Cc1nc2sc(C(=O)NCc3ccncc3)c(N)c2c(C)c1Cl
Cc1nc2sc(C(=O)NCc3cccnc3)c(N)c2c(C)c1Cl
Cc1nc2sc(C(=O)NCc3ccccc3)c(N)c2c(C)c1Cl
Cc1nc2sc(C(=O)NCc3cccc(F)c3F)c(N)c2c(C)c1Cl
